Assay results as given in ChEMBL document CHEMBL5674889, “Enhanced JunD/RSK3 signalling due to loss of BRD4/FOXD3/miR-548d-3p axis determines BET inhibition resistance” (2020).
Active and inactive are the calls of the source.

Key:
MDA-MB-231 [1] = experiment: Effect of human RSK3-overexpressing MDA-MB-231 cells assessed as suppression of tumour sphere formation at 1 uM by Tumour sphere assay; format: functional, cell-based
MDA-MB-231 [2] = experiment: Induction of apoptosis in human MDA-MB-231 cells at 1 uM by FACS assay; format: functional, cell-based
How it was run: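 Stable clones (vector, RSK3-overexpressing or RPS6KA2-knockdown) treated ± JQ1 1 μM. Cells washed twice in PBS, resuspended at 1 × 10^6 cells/ml in binding buffer, stained with Annexin V-FITC and propidium iodide for 10 min at room temperature in the dark, then read by flow cytometry. Three independent experiments; one-way ANOVA.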

MDA-MB-231 [3] = experiment: Effect on human MDA-MB-231 cells assessed as miR-548d-5p expression at 1 uM by real-time PCR analysis; format: functional, cell-based
BT-549 [4] = experiment: Effect on human BT-549 cells assessed as RSK3 […] expression at 1 uM for 24 hrs by Western blot analysis; format: functional, cell-based
BT-549 [5] = experiment: Antiproliferative activity in human BT-549 cells assessed as cell growth in the presence of AZ5104 at 1 uM by CellTiter-Glo luminescent cell viability assay; format: functional, cell-based
How it was run: (§1)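 BLBC cells seeded at 3000/well, adhered overnight, then exposed to JQ1 (1 μM) with or without an EGFR inhibitor (1 μM) for 48 h; control and RPS6KA2-shRNA clones tested. Viability by CellTiter-Glo luminescence, background-subtracted and normalized to DMSO-treated control; triplicates, mean ± SD, one-way ANOVA against JQ1 alone.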

BT-549 [6] = experiment: Antiproliferative activity in human RPS6KA2-knockdown BT-549 cells assessed as inhibited cell growth at 1 uM for 48 hrs by CCK-8 assay; format: functional, cell-based
BT-549 [7] = experiment: Effect on human JUND-knockdown BT-549 cells assessed as reduction of RSK3 protein expression at 1 uM by Western blot analysis; format: functional, cell-based
How it was run: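 RSK3 and JunD were probed by western blot in JUND-knockdown or JUND-overexpressing stable clones and their controls, all selected with puromycin 1.0 μg/ml. Antibodies used at 1:1000.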

BT-549 [8] = experiment: Antiproliferative activity in human BT-549 cells assessed as cell growth in the presence of osimertinib at 1 uM by CellTiter-Glo luminescent cell viability assay; format: functional, cell-based; how it was run: as §1
MDA-MB-231 [9] = experiment: Antiproliferative activity in human MDA-MB-231 cells assessed as cell growth inhibition for 48 hrs in the presence of […] at 1 uM by CCK-8 assay; format: functional, cell-based
BT-549 [10] = experiment: Antiproliferative activity in human BT-549 cells assessed as cell growth in the presence of miR-548d-3p inhibitor at 1 uM by CCK-8 assay; format: functional, cell-based
How it was run: (§2)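 BLBC cells transfected with miR-548d-3p mimic or inhibitor, with or without JQ1; growth read by CCK-8 assay relative to DMSO-treated control, seeded at 3000/well. Triplicates, mean ± SD, one-way ANOVA.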

BT-549 [11] = experiment: Antiproliferative activity in human FOXD3-knockdown BT-549 cells co-silenced with shRNA of JUND assessed as cell growth at 1 uM by CCK-8 assay; format: functional, cell-based
MDA-MB-231 [12] = experiment: Effect on human MDA-MB-231 cells assessed as RSK3 […] expression at 1 uM for 24 hrs by Western blot analysis; format: functional, cell-based
MDA-MB-231 [13] = experiment: Antiproliferative activity in human RPS6KA2-knockdown MDA-MB-231 cells assessed as cell growth at 1 uM by CCK-8 assay; format: functional, cell-based
MDA-MB-231 [14] = experiment: Downregulation of miR-548d-3p expression in human MDA-MB-231 cells at 1 uM by real-time PCR analysis; format: functional, cell-based
MDA-MB-231 [15] = experiment: Effect on human RPS6KA2-knockdown MDA-MB-231 cells assessed as RSK3 protein expression at 1 uM by Western blot analysis; format: functional, cell-based
MDA-MB-231 [16] = experiment: Effect on human RPS6KA2 knockdown MDA-MB-231 cells assessed as RSK3 protein expression at 1 uM for 24 hrs by Western blot analysis; format: functional, cell-based
BT-474 = experiment: Antiproliferative activity in human FOXD3-overexpressing BT-474 cells assessed as cell growth at 1 uM by CCK-8 assay; format: functional, cell-based
MDA-MB-231 [17] = experiment: Induction of apoptosis in human MDA-MB-231 cells assessed as caspase-3 cleavage in the presence of osimertinib at 1 uM by Western blotting analysis; format: functional, cell-based
MDA-MB-231 [18] = experiment: Antitumor activity against human MDA-MB-231 cells xenografted in BALB/c nude mouse assessed as reduction in tumor weight at 35 mg/kg/day, sc administered every 2 days; format: functional, organism-based; details: time 2.0 day
How it was run: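 Female BALB/c nude mice aged 4–6 weeks received 1 × 10^6 MDA-MB-231 control or knockdown cells subcutaneously, n = 7 per group. Dosing at 35 mg/kg every 2 days began at an average tumour volume of 90 mm3. Tumours were weighed after 25 days.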

BT-549 [19] = experiment: Effect on human BT-549 cells assessed as miR-548d-5p expression at 1 uM by real-time PCR analysis; format: functional, cell-based
MDA-MB-231 [20] = experiment: Antiproliferative activity in human MDA-MB-231 cells assessed as cell growth in the presence of miR-548d-3p inhibitor at 1 uM by CCK-8 assay; format: functional, cell-based; how it was run: as §2
MDA-MB-231 [21] = experiment: Antiproliferative activity in human MDA-MB-231 cells assessed as cell growth in the presence of EAI045 at 1 uM by CellTiter-Glo luminescent cell viability assay; format: functional, cell-based; how it was run: as §1
MDA-MB-231 [22] = experiment: Effect on JUND dependent RPS6KA2 transcription in human JUND-knockdown MDA-MB-231 cells assessed reduction in transcription level at 1 uM by EMSA analysis; format: functional, cell-based
BT-549 [23] = experiment: Antiproliferative activity in human RPS6KA2 expressed in JUND knock-down BT-549 cells assessed as inhibition of cell growth at 1 uM by CCK-8 assay; format: functional, cell-based
BT-549 [24] = experiment: Effect on human BT-549 cells assessed as RSK3 protein expression at 1 uM for 24 hrs by Western blot analysis; format: functional, cell-based
How it was run: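 Western blot for RSK3 in MDA-MB-231 and BT549 cells treated with DMSO or 1 μM for 0, 12 and 24 h. Antibody used at 1:1000.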

MDA-MB-231 [25] = experiment: Antiproliferative activity in human MDA-MB-231 cells assessed as inhibited cell growth in the presence of osimertinib at 1 uM for 48 hrs by CCK-8 assay; format: functional, cell-based
How it was run: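 Cells seeded 3000/well, adhered overnight, treated with JQ1 (1 μM) with or without osimertinib (1 μM) for 48 h; growth by CCK-8 kit, normalized to DMSO-treated control; triplicates, mean ± SD, one-way ANOVA.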

BT-549 [26] = experiment: Antiproliferative activity in human FOXD3-knockdown BT-549 cells co-silenced with shRNA of RPS6KA2 assessed as cell growth at 1 uM by CCK-8 assay; format: functional, cell-based
BT-549 [27] = experiment: Cytotoxicity in human RSK3-overexpressing BT-549 cells assessed as cell viability at 1 uM for 48 hrs by CellTiter-Glo luminescent cell viability assay; format: functional, cell-based
How it was run: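 CellTiter-Glo viability: stable overexpressing or shRNA clones (puromycin 1.0 μg/ml selection) seeded 3000 cells/well, adhered overnight, then exposed to 1 μM for 48 h. Luminescence is background-subtracted and normalised to DMSO-treated control. Triplicates, mean ± SD, one-way ANOVA. MDA-MB-231 cells are kept in DMEM and BT549 in RPMI-1640, each with 10% FBS.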

Measured: Activity

Cc1sc2c(c1C)C(c1ccc(Cl)cc1)=N[C@@H](CC(=O)OC(C)(C)C)c1nnc(C)n1-2
active: MDA-MB-231 [1] | MDA-MB-231 [2] | MDA-MB-231 [3] | BT-549 [4] | BT-549 [5] | BT-549 [6] | BT-549 [7] | BT-549 [8] | MDA-MB-231 [9] | BT-549 [10] | BT-549 [11] | MDA-MB-231 [12] | MDA-MB-231 [13] | MDA-MB-231 [14] | MDA-MB-231 [15] | MDA-MB-231 [16] | BT-474 | MDA-MB-231 [17] | MDA-MB-231 [18] | BT-549 [19] | MDA-MB-231 [20] | MDA-MB-231 [21] | MDA-MB-231 [22] | BT-549 [23] | BT-549 [24] | MDA-MB-231 [25] | BT-549 [26] | BT-549 [27]
